One test relates to KB. Kind of test: Cytotoxicity against human KB cells assessed as growth inhibition measured after 48 hrs by Neutral Red dye assay.
Test [1] relates to HeLa. Kind of test: Cytotoxicity against human HeLa cells assessed as growth inhibition measured after 48 hrs by Neutral Red dye assay.
For the next test, the system named is LLC-PK1. Kind of test: Cytotoxicity against pig LLC-PK1 cells assessed as growth inhibition measured after 48 hrs by Neutral Red dye assay. The settings on record: Sus scrofa, LLC-PK1, 48 h.
A further test relates to SK-OV-3. Put plainly: Cytotoxicity against human SKOV3 cells assessed as growth inhibition measured after 48 hrs by Neutral Red dye assay. Conditions: SK-OV-3, 48 h.
The test system of the next test is BT-549. Kind of test: Cytotoxicity against human BT549 cells assessed as growth inhibition measured after 48 hrs by Neutral Red dye assay. Conditions: BT-549, 48 h.
A further test deals with SK-MEL. Put plainly: Cytotoxicity against human SK-MEL cells assessed as growth inhibition measured after 48 hrs by Neutral Red dye assay.
A further test relates to Vero. Put plainly: Cytotoxicity against african green monkey Vero cells assessed as growth inhibition measured after 48 hrs by Neutral Red dye assay. Conditions: Chlorocebus sabaeus.
The nature of test [2]: Inhibition of Hedgehog signaling pathway in human HeLa cells assessed as inhibition of PMA induced luciferase at 100 uM treated 30 mins before induction. In kind it is cell-based. The essentials:
(§1)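 Reporter assay in cells transfected with pathway luciferase plasmids. Cells plated at 0.015 × 10⁶ per well in 10% FBS, switched after 24 h to DMEM with 1% FBS, then transfected. 24 h after transfection, compound (final 40, 60, 80 or 100 μM) was added, followed 30 min later by inducer (IL-6, TGF-β, wnt3a or PMA). Luciferase was read 4 or 6 h after induction (6 h for Notch, Wnt, Hedgehog). Value is the IC50 or the lowest concentration giving maximal 50–60% inhibition; two independent experiments.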

In test [3] the target is Forkhead box protein O1 (Homo sapiens) (UniProt Q12778). Kind of test: Inhibition of FoxO signaling pathway in human HeLa cells assessed as inhibition of luciferase at 100 uM […]. In kind it is cell-based.
A short description of test [4]: Inhibition of Notch signaling pathway in human HeLa cells assessed as inhibition of PMA induced luciferase at 100 uM treated 30 mins before induction. Type of test: cell-based. The essentials:
as §1

The nature of test [5]: Inhibition of Ets signaling pathway in human HeLa cells assessed as inhibition of PMA induced luciferase at 100 uM treated 30 mins before induction. Type of test: cell-based. The essentials:
as §1

Test [6] deals with Myc proto-oncogene protein (Homo sapiens) (UniProt P01106). Put plainly: Inhibition of Myc signaling pathway in human HeLa cells assessed as inhibition of PMA induced luciferase at 100 uM treated 30 mins before induction. Type of test: cell-based. The method in brief:
as §1

Test [7] in a line: Inhibition of E2F signaling pathway in human HeLa cells assessed as inhibition of PMA induced luciferase at 100 uM treated 30 mins before induction. Type of test: cell-based. The method in brief: as §1
Test [8] can be described thus: Inhibition of NFkappaB signaling pathway in human HeLa cells assessed as inhibition of PMA induced luciferase at 100 uM treated 30 mins before induction. Type of test: cell-based. The essentials:
as §1

Test [9] can be described thus: Inhibition of AP1 signaling pathway in human HeLa cells assessed as inhibition of PMA induced luciferase at 100 uM treated 30 mins before induction. In kind it is cell-based. The essentials:
as §1

Test [10] has as its system HeLa. Kind of test: Inhibition of Stat3 signaling pathway in human HeLa cells assessed as inhibition of IL-6 induced luciferase at 100 uM treated 30 mins before induction. Type of test: functional. The essentials: as §1
The test system of a further test is HL-60. Kind of test: Inhibition of PMA induced ROS generation in human HL60 cells assessed as inhibition of ROA mediated oxidation of DCFH. Type of test: functional, cell-based. The method in brief:
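HL-60 cells (0.8 × 10⁶/mL) in RPMI-1640 with 10% FBS were pretreated 30 min with compound (0.4–100 μM). PMA (100 ng/mL) was then added for 30 min, followed by DCFH-DA (5 μg/mL) for 15 min. DCF fluorescence read at Ex 485 / Em 530 nm and compared with vehicle control. Trolox served as positive control.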

The structures appear in SMILES notation. Active and inactive are the calls of the source. The rule behind the calls is not given here.

Sequence of Myc proto-oncogene protein (Homo sapiens) (P01106 whole entry): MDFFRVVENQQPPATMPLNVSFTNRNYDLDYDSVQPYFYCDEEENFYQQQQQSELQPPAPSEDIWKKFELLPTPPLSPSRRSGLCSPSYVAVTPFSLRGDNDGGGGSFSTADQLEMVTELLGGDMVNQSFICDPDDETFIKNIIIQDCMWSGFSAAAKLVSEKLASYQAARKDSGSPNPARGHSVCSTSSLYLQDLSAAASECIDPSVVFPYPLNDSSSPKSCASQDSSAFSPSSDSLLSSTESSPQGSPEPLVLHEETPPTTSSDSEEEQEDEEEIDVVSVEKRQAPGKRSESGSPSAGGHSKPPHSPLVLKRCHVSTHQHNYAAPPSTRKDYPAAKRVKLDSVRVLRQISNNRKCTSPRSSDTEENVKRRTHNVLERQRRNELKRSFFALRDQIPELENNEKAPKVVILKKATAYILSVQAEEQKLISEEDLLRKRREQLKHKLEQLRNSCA
Sequence of Forkhead box protein O1 (Homo sapiens) (Q12778 whole entry): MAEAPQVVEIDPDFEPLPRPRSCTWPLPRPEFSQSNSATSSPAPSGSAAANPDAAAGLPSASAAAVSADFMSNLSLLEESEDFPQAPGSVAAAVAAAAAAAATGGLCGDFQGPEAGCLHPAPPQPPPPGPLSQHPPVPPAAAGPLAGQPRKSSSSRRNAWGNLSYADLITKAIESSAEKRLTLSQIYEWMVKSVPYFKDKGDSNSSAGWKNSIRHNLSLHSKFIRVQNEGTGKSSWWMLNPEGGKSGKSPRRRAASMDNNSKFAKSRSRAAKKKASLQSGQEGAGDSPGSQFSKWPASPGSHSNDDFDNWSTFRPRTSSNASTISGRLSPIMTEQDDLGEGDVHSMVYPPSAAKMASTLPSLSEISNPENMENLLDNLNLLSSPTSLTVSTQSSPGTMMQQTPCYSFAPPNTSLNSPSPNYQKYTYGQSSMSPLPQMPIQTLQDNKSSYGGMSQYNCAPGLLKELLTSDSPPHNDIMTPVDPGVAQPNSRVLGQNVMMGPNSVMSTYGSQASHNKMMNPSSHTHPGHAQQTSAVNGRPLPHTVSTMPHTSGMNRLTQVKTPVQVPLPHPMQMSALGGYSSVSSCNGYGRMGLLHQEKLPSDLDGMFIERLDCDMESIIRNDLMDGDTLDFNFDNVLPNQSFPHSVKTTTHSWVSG

As for `COc1cccc2c1C(=O)c1c(O)c3c(c(O)c1C2=O)C[C@@](O)(C(=O)CO)C[C@@H]3O[C@H]1C[C@H](N)[C@H](O)[C@H](C)O1` [DOXORUBICIN], the IC50 in the test with KB stood at 3.8 µM; with HeLa [1], 3.9 µM; in the test with LLC-PK1, 1.6 µM; with SK-OV-3, 2.6 µM; with BT-549 it was 3.7 µM; with SK-MEL it was 1.5 µM. For the same molecule, the IC50 with Vero is greater than 9.2 µM.

With `COc1ccc(/C=C/c2cc(OC)cc(OC)c2)cc1` [TRISMETHOXYRESVERATROL], the inhibition result in [2], in [3], in test [4], in test [5], in test [6] and in [7] was “inactive” each time. Further, the inhibition entry (in [8]; in test [9]; in the test with HeLa [10]) was “inactive” in each case. Further, the IC50 in the test on KB was 17.7 µM; with HeLa [1] it was 13.3 µM; in the test with LLC-PK1, 20 µM; with SK-OV-3, 55.5 µM; in the test on BT-549, 15.6 µM; in the test on SK-MEL, 12.2 µM. Also, in the test on Vero, the IC50 amounted to 26.7 µM.

For the molecule `Cc1c(C)c2c(c(C)c1O)CCC(C)(C(=O)O)O2` (centres undefined) [TROLOX], in the test on HL-60, the IC50 is 1.4 µM.

For the origin of these results see ChEMBL document CHEMBL2346506, “Cytotoxicity and modulation of cancer-related signaling by (Z)- and (E)-3,4,3',5'-tetramethoxystilbene isolated from Eugenia rigida” (J Nat Prod, 2013).
